# Assays:
# [1] = molecular target: T1, Sodium/glucose cotransporter 1 (Homo sapiens, UniProt P13866); test: Inhibition of human SGLT1 expressed in CHOK1 cells assessed as reduction in sodium-dependent glucose uptake after 30 mins in presence of [14C]-methyl-alpha -D-glucopyranoside by microbeta counting method; type: cell-based
# T1 sequence (P13866 whole entry): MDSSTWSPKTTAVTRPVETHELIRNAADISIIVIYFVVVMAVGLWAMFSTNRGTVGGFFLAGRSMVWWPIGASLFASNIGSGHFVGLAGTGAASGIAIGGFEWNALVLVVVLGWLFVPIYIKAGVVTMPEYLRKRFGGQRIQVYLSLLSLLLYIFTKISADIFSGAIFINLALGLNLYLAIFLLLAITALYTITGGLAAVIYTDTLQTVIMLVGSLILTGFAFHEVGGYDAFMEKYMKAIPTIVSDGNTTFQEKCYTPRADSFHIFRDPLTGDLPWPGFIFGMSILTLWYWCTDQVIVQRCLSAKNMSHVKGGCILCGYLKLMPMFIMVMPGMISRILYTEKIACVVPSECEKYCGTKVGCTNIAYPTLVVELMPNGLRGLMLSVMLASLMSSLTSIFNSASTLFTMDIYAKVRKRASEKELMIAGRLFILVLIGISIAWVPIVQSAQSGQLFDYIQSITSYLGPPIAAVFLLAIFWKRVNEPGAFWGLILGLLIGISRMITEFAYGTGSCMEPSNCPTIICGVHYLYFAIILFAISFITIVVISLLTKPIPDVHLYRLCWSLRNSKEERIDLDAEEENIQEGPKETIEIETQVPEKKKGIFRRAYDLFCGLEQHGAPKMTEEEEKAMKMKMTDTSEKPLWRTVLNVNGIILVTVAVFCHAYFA
# In short: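 CHO-K1 cells stably expressing human SGLT1, preincubated 20 min in Na-free choline buffer (pH 7.4). Uptake buffer (140 mM NaCl, HEPES/Tris pH 7.4) with 0.1 mM methyl-α-D-glucopyranoside plus [14C] tracer and test compound, 30 min at 37 °C. Cells washed, lysed in NaOH, radioactivity counted. Choline-for-Na buffer as background. Six concentrations; IC50 vs untreated control; mean of at least two experiments.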
# [2] = molecular target: T2, Sodium/glucose cotransporter 2 (Homo sapiens, UniProt P31639); test: Inhibition of human SGLT2 expressed in CHOK1 cells assessed as reduction in sodium-dependent glucose uptake after 1 hr in presence of [14C]-methyl-alpha -D-glucopyranoside by microbeta counting method; type: cell-based
# T2 sequence (P31639 whole entry): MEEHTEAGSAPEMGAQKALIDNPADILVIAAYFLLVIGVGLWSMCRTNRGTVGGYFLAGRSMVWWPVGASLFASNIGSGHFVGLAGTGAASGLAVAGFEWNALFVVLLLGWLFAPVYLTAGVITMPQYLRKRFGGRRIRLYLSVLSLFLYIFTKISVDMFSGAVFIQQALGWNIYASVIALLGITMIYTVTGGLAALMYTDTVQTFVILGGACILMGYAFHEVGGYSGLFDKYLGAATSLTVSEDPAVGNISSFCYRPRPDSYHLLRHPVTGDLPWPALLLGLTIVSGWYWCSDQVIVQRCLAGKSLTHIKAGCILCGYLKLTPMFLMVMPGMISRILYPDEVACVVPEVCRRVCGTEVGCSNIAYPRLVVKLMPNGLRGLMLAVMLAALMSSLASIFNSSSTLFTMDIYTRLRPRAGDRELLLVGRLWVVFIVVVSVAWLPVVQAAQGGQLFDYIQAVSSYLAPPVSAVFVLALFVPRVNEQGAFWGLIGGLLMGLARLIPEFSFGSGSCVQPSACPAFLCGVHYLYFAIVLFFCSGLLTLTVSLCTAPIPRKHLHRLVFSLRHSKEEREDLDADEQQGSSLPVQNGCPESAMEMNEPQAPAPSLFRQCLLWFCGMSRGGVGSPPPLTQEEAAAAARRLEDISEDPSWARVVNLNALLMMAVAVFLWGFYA
# In short: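 Human SGLT2 stably expressed in CHO-K1 cells; 20 min Na-free choline pretreatment, then Na+ uptake buffer pH 7.4 with 1 mM methyl-α-D-glucopyranoside containing [14C] label plus compound, 1 h at 37 °C. Washed, NaOH lysis, scintillation counting; Na-free buffer for background. IC50 from six concentrations relative to uninhibited uptake; mean of at least two experiments.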
# [3] = Permeability of the compound at pH 7.4 by PAMPA assay; type: ADME; details: read-out: permeability
# In short: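 PAMPA at pH 7.4: filter coated with GIT-0 lipid; donor compartment holds compound in universal buffer at 25 μM or 5 μM; permeability reported as ×10⁻⁶ cm/s.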
# [4] = Tmax in Sprague-Dawley rat at 30 mg/kg, po; type: ADME, organism-based; details: in vivo
# In short: (§1)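 Fasted male SD rats dosed orally in 0.5% CMC Na; tail-vein plasma sampled over time and analysed by LC-MS/MS. Non-compartmental analysis; bioavailability relative to i.v. dosing in saline; mean of three animals.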
# [5] = Oral bioavailability in Sprague-Dawley rat at 30 mg/kg; type: ADME, organism-based; details: in vivo; in short: as §1
# [6] = Drug uptake in Sprague-Dawley rat kidney at 0.3 mg/kg, iv administered as single dose after 2 hrs by LCMS analysis; type: ADME, organism-based; details: read-out: Drug uptake
# In short: (§2)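 Fasted male SD rats given single i.v. dose in saline; animals euthanized at 2, 24 and 72 h, kidneys homogenized in purified water and unchanged drug measured by LC-MS/MS (ng/g tissue). Mean ± SD of three animals; 72 h level also expressed relative to 2 h value.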
# [7] = system: Rattus norvegicus; test: Antidiabetic activity in Sprague-Dawley rat assessed as reduction in blood glucose AUC (0 to 2 hrs) at 3 mg/kg, po dosed just prior to sucrose loading measured up to 120 mins by sucrose tolerance test relative to control; type: functional; set-up: scale not given: the % may be the effect or the level left
# [8] = system: Rattus norvegicus; test: Antidiabetic activity in Sprague-Dawley rat assessed as reduction in blood glucose AUC (0 to 2 hrs) at 1 mg/kg, po dosed just prior to sucrose loading measured up to 120 mins by sucrose tolerance test relative to control; type: functional; set-up: scale not given: the % may be the effect or the level left
# [9] = Volume of distribution at steady sate in Sprague-Dawley rat at 0.4 mg/kg, iv; type: ADME, organism-based; details: in vivo, read-out: Vdss
# In short: (§3)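 Fasted male SD rats, single i.v. dose in saline; tail-vein blood sampled over time, plasma analysed by LC-MS/MS. Parameters by non-compartmental analysis; mean of three animals.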
# [10] = Drug uptake in Sprague-Dawley rat kidney assessed as unchanged drug level at 0.3 mg/kg, iv administered as single dose after 72 hrs by LCMS analysis relative to control; type: ADME, organism-based; details: in vivo; in short: as §2
# [11] = Drug excretion in bile duct cannulated Sprague-Dawley rat bile at 0.3 mg/kg, iv administered as single dose after 24 hrs by LCMS analysis; type: ADME, organism-based; details: read-out: Drug excretion
# In short: (§4)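 Bile duct-cannulated SD rats given single i.v. dose in saline; urine and bile collected over 24 h. Unchanged drug quantified by LC-MS/MS and expressed as cumulative % of dose; mean ± SD of three animals.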
# [12] = Gastrointestinal toxicity in Sprague-Dawley rat assessed as induction of diarrhea at 0.3 to 3 mg/kg, po dosed just prior to sucrose loading measured up to 120 mins during sucrose tolerance test relative to control; type: organism-based; details: in vivo, 2 h
# [13] = Total clearance in Sprague-Dawley rat at 0.4 mg/kg, iv; type: ADME, organism-based; details: in vivo; in short: as §3
# [14] = Drug uptake in Sprague-Dawley rat kidney at 0.3 mg/kg, iv administered as single dose after 24 hrs by LCMS analysis; type: ADME, organism-based; details: read-out: Drug uptake; in short: as §2
# [15] = system: Rattus norvegicus; test: Antidiabetic activity in Sprague-Dawley rat assessed as reduction in blood glucose AUC (0 to 2 hrs) at 0.3 mg/kg, po dosed just prior to sucrose loading measured up to 120 mins by sucrose tolerance test relative to control; type: functional; set-up: scale not given: the % may be the effect or the level left
# [16] = Drug excretion in bile duct cannulated Sprague-Dawley rat urine at 0.3 mg/kg, iv administered as single dose after 24 hrs by LCMS analysis; type: ADME, organism-based; details: read-out: Drug excretion; in short: as §4
# [17] = Half life in Sprague-Dawley rat at 0.4 mg/kg, iv; type: ADME, organism-based; details: in vivo; in short: as §3
# [18] = Cmax in Sprague-Dawley rat at 30 mg/kg, po; type: ADME, organism-based; set-up: dose 30 mg/kg, route oral; details: in vivo; in short: as §1
# [19] = system: Rattus norvegicus; test: Antidiabetic activity in Sprague-Dawley rat assessed as reduction in blood glucose AUC (0 to 2 hrs) at 0.3 to 3 mg/kg, po dosed just prior to sucrose loading measured up to 120 mins by sucrose tolerance test relative to control; type: functional
# [20] = Drug uptake in Sprague-Dawley rat kidney at 0.3 mg/kg, iv administered as single dose after 72 hrs by LCMS analysis; type: ADME, organism-based; details: read-out: Drug uptake; in short: as §2
structure (smiles),measurement,setting,value
Cc1cc(C)c([C@@H]2O[C@H](CO)[C@@H](O)[C@H](O)[C@H]2O)cc1Cc1ccc(/C=C/C(C)(C)C(=O)NC(C)(C)CO)cc1F,IC50,[1],34 nM
same,IC50,[2],17 nM
Cc1cc(O)c([C@@H]2O[C@H](CO)[C@@H](O)[C@H](O)[C@H]2O)cc1Cc1ccc(/C=C/C(C)(C)C(=O)NC(C)(C)CO)cc1,IC50,[1],21 nM
COc1cc(C(C)C)c(Cc2ccc(/C=C/C(C)(C)C(=O)NC(C)(C)C(=O)N3CCNCC3)cc2C)cc1[C@@H]1O[C@H](CO)[C@@H](O)[C@H](O)[C@H]1O,IC50,[1],34 nM
same,IC50,[2],200 nM
Cc1cc(C)c([C@@H]2O[C@H](CO)[C@@H](O)[C@H](O)[C@H]2O)cc1Cc1ccc(/C=C/C(C)(C)C(=O)NC(C)(C)CO)cc1C(C)C,IC50,[1],12500 nM
same,IC50,[2],2130 nM
COc1cc(/C=C/C(C)(C)C(=O)NC(C)(C)CO)ccc1Cc1cc([C@@H]2O[C@H](CO)[C@@H](O)[C@H](O)[C@H]2O)c(C)cc1C,IC50,[1],1170 nM
same,IC50,[2],798 nM
Cc1cc(/C=C/C(C)(C)C(=O)NC(C)(C)CO)ccc1Cc1cc([C@@H]2O[C@H](CO)[C@@H](O)[C@H](O)[C@H]2O)c(O)cc1C(C)C,Papp,[3],0.5 ×10⁻⁶ cm/s
same,IC50,[1],55 nM
same,IC50,[2],69 nM
COc1cc(C(C)C)c(Cc2ccc(/C=C/C(C)(C)C(=O)NC(C)(C)C(=O)NCCN(C)C)cc2)cc1[C@@H]1O[C@H](CO)[C@@H](O)[C@H](O)[C@H]1O,Tmax,[4],2.83 h
same,bioavailability,[5],0.17%
same,concentration at 2 h,[6],1090 ng/g
same,Activity,[7],45.7%
same,Activity,[8],50.8%
same,Vd,[9],1.64 L/kg
same,Drug uptake,[10],2.7%
same,dose excreted at 24 h,[11],65.1%
same,Activity,[12],Non-Toxic
same,clearance,[13],67 mL/min/kg
same,concentration at 24 h,[14],104 ng/g
same,Activity,[15],27.5%
same,dose excreted at 24 h,[16],18.1%
same,half-life,[17],143 min
same,Cmax,[18],1.88 ng/mL
same,Emax,[19],50.8%
same,concentration at 72 h,[20],29.2 ng/g
CC(C)c1cc(O)c([C@@H]2O[C@H](CO)[C@@H](O)[C@H](O)[C@H]2O)cc1Cc1ccc(/C=C/C(C)(C)C(=O)NC(C)(C)CO)cc1,IC50,[1],23 nM
same,IC50,[2],19 nM
